In publication PMC9421316 (Heliyon, 2022):
Like-named read-outs stand apart in the source and are kept apart here. Ends that are not written are not given here.

How the values were obtained:
[1] = Degradation mode of histatins in pooled 1:10 diluted WSS, cationic PAGE; type: in vitro ADME, human; conditions: 100 μg/mL, 37 °C
Outline: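 Unstimulated whole saliva from adolescents (n = 8/group: spastic CP with gingivitis, no CP/no gingivitis, no CP with gingivitis) was held on ice ≤3 h, spun at 1,500×g for 2 min then 14,000×g for 20 min at 4 °C, and the supernatant stored at -80 °C. Supernatant was diluted 1:10 in distilled water and pooled by group. Synthetic histatin 1 or 5 (final 100 μg/mL) was incubated at 37 °C for 0–48 h, with aliquots boiled 5 min. Samples were dried, desalted, and run on 20% cationic PAGE; band intensity was compared with time zero.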

[2] = type: in vitro ADME, human; conditions: for % BD (mean ± S.D.): all groups and time points
[3] = cited from earlier work
[4] = diluted WSS from periodontally healthy individuals, HPLC, ref McDonald et al. 8, cited from earlier work

DSHEKRHHGYRRKFHEKHHSHREFPFYGDYGSNYLYDN [histatin 1]
time after which degradation fragments were observed on cationic PAGE ([1]; pooled G2 WSS diluted 1:10): 8 h | time after which degradation fragments were observed on cationic PAGE ([1]; pooled G3 WSS diluted 1:10): 8 h | speed of degradation, G1 relative to G2 and G3 ([2]; during a 48 h interval, 1:10 diluted WSS): 1.78 times | remaining at 48 h, 100 μg/mL ([2]; human, individual whole saliva supernatant (WSS) diluted 1:10): 56% | metabolised at 4 h, 100 μg/mL ([2]; human, whole saliva supernatant (WSS) diluted 1:10, reduction in band density, G2 and G3 (stated together), 1:10 diluted WSS, 37 °C, printed as after 4 h of incubation): ~14% | % BD (mean ± S.D.) ([2]; saliva of female subjects, 1:10 diluted WSS): 79.3 ± 23.6% | % BD (mean ± S.D.) ([2]; saliva of male subjects, 1:10 diluted WSS): 77.6 ± 20.9% | histatin 1 degraded ([3]; 1.5 h of incubation with WSS): approximately 50% | time after which totally degraded ([3]; incubation with WSS): 40 h | intact protein degraded ([4]; 0.5 h): 28% | intact protein degraded ([4]; 2 h): 83%
